Laboratory results reported in ChEMBL document CHEMBL4385606, “3,5,7-Substituted Pyrazolo[4,3- d]pyrimidine Inhibitors of Cyclin-Dependent Kinases and Their Evaluation in Lymphoma Models” (J Med Chem, 2019).
Active and inactive are the calls of the source. No cut-off for these calls is given here.

Columns and labels:
Mus musculus [1] = test: Ex vivo antitumor activity against human UPF1H cells xenografted NSG mouse assessed as increase in cleaved caspase 9 expression at 5 to 10 mg/kg, iv measured after 24 hrs by immunoblotting analysis; type: functional, organism-based
How it was run: (§1)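 Female NSG mice, 8-12 weeks old, implanted s.c. with lymphoma cells. Once tumors were palpable, mice received a single tail-vein i.v. dose (5 or 10 mg/kg) of compound dissolved in PBS. Mice were euthanized 24 h later. Tumors were excised, filtered through 45 µm nylon mesh and lysed, then proteins were analysed by immunoblotting.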

Mus musculus [2] = test: Ex vivo antitumor activity against Maver1 xenografted NSG mouse assessed as increase in cleaved caspase7 expression t 10 mg/kg, iv measured after 24 hrs by immunoblotting analysis; type: functional, organism-based
How it was run: (§2)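 NSG mice bearing palpable s.c. tumors received a single i.v. dose (5 or 10 mg/kg) and were euthanized after 24 h. Excised tumors were filtered through 45 µm nylon mesh, lysed and run on SDS-PAGE, transferred to nitrocellulose, probed overnight with primary antibodies in PBS with 5% milk and 0.1% Tween 20, then peroxidase secondaries, with chemiluminescent detection.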

Maver1 [3] = test: Induction of apoptosis in human Maver1 cells assessed as activation of caspase-7 at 1.5 to 12.5 nM after 24 hrs by immunoblot analysis; type: functional, cell-based
How it was run: (§3)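 Lymphoma cell lines were cultured as the providers instruct and exposed to compound at several doses or for several times. Lysates were run on SDS-PAGE and blotted to nitrocellulose. Blots were blocked, incubated overnight with primary antibodies diluted in PBS with 5% milk and 0.1% Tween 20, then with peroxidase-conjugated secondaries, and detected by chemiluminescence on a CCD camera.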

Homo sapiens [4] = species: Homo sapiens; test: Induction of apoptosis in human Mino cells assessed as effect on BCL-2 protein expression at 1.5 to 12.5 nM after 24 hrs by immunoblotting analysis; type: functional, cell-based; how it was run: as §3
Mus musculus [5] = test: Ex vivo antitumor activity against human Mino cells xenografted NSG mouse decrease in phosphorylation of Rb at […] residue at 5 to 10 mg/kg, iv measured after 24 hrs by immunoblotting analysis; type: functional, organism-based; how it was run: as §1
Homo sapiens [6] = species: Homo sapiens; test: Induction of apoptosis in human Mino cells assessed as reduction in MCL1 expression at 1.5 to 12.5 nM after 24 hrs by immunoblotting analysis; type: functional, cell-based; how it was run: as §3
Homo sapiens [7] = species: Homo sapiens; test: Induction of apoptosis in human Mino cells assessed as effect on BCL-xL protein expression at 1.5 to 12.5 nM after 24 hrs by immunoblotting analysis; type: functional, cell-based; how it was run: as §3
HCT-116 = test: Antiproliferative activity against human HCT116 cells assessed as growth inhibition measured after 72 hrs by calcein AM dye-based fluorescence assay; type: functional, cell-based; conditions: HCT-116, 72 h
How it was run: (§4)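 Cells exposed in triplicate to six concentrations for 72 h; calcein AM added for 1 h, live-cell fluorescence read at 485/538 nm (ex/em). GI50 taken from dose-response curves.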

[8] = molecular target: Cyclin-dependent kinase 2/cyclin E1 (Homo sapiens, UniProt P24941); test: Inhibition of His-tagged CDK2/Cyclin-E1 (unknown origin) expressed in baculovirus infected Sf9 insect cells using histone H1 as substrate measured in presence of [gamma-33P]ATP; type: cell-based
RPMI-8226 = test: Antiproliferative activity against human RPMI8226 cells assessed as growth inhibition measured after 72 hrs by calcein AM dye-based fluorescence assay; type: functional, cell-based; conditions: RPMI-8226, 72 h
Mus musculus [9] = test: Ex vivo antitumor activity against human UPF1H cells xenografted NSG mouse assessed as effect on BCL2 expression at 5 to 10 mg/kg, iv measured after 24 hrs by immunoblotting analysis; type: functional, organism-based; how it was run: as §1
Mus musculus [10] = test: Ex vivo antitumor activity against patient derived VFN-M1 cells xenografted NSG mouse assessed as down regulation of XIAP expression at 10 mg/kg, iv measured after 24 hrs by immunoblotting analysis; type: functional, organism-based; how it was run: as §1
Homo sapiens [11] = species: Homo sapiens; test: Induction of apoptosis in human UPF1H cells assessed as activation of caspase-7 at 12.5 to 100 nM after 24 hrs by immunoblot analysis; type: functional, cell-based; how it was run: as §3
Homo sapiens [12] = species: Homo sapiens; test: Induction of apoptosis in human Mino cells assessed as caspase 7 activation at 1.5 to 12.5 nM after 24 hrs by immunoblotting analysis; type: functional, cell-based; how it was run: as §3
[13] = Antiproliferative activity against human HBL1 cells assessed as growth inhibition measured after 72 hrs by calcein AM dye-based fluorescence assay; type: functional, cell-based; conditions: HBL1, 72 h; how it was run: as §4
Mus musculus [14] = test: Ex vivo antitumor activity against human Mino cells xenografted NSG mouse decrease in phosphorylation of RNA polymerase 2 C-terminal domain at Ser 2 residue at 5 to 10 mg/kg, iv measured after 24 hrs by immunoblotting analysis; type: functional, organism-based; how it was run: as §1
Homo sapiens [15] = species: Homo sapiens; test: Induction of apoptosis in human UPF1H cells assessed as reduction in XIAP expression at 12.5 to 100 nM after 24 hrs by immunoblot analysis; type: functional, cell-based; how it was run: as §3
Maver1 [16] = test: Antitumor activity against human Maver1 cells xenografted in NSG mouse assessed as inhibition of tumor growth at 10 mg/kg, iv administered daily measured every day during compound dosing by caliper method; type: functional, organism-based
How it was run: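 Female NSG mice, 8-12 weeks old, given cells s.c.; once all had palpable tumors, daily i.v. tail-vein dosing at 10 mg/kg in PBS. Two perpendicular tumor diameters measured daily by caliper. Study ended when any mouse's tumor reached ≥2 cm. Groups: MINO n=10, MAVER-1 n=12, Hbl-2 n=8, VFN-M1 PDX n=10.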

[17] = molecular target: Cyclin-dependent kinase 7 (Homo sapiens) (UniProt P50613); test: Inhibition of CDK7 in human Mino cells assessed as decrease in phosphorylation of RNA polymerase 2 C-terminal domain at Ser 5 residue at 12.5 nM by immunoblotting analysis; type: cell-based; conditions: TDE = time-dependent effect
How it was run: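 MINO lymphoma cells were treated at 12.5 nM, with time points over 24 h. Lysates were separated by SDS-PAGE and blotted to nitrocellulose. Phospho-RNA polymerase II CTD (Ser2, Ser5) and phospho-Rb (Ser608, Ser780) were probed with primary antibodies overnight and peroxidase-conjugated secondaries. Detection was by chemiluminescence on a CCD camera.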

Raji = test: Antiproliferative activity against human Raji cells assessed as growth inhibition measured after 72 hrs by calcein AM dye-based fluorescence assay; type: functional, cell-based; how it was run: as §4
MCF7 = test: Antiproliferative activity against human MCF7 cells assessed as growth inhibition measured after 72 hrs by calcein AM dye-based fluorescence assay; type: functional, cell-based; conditions: MCF7, 72 h; how it was run: as §4
Homo sapiens [18] = species: Homo sapiens; test: Induction of apoptosis in human Mino cells assessed as caspase 3 activation at 12.5 nM after 2 to 24 hrs by immunoblotting analysis; type: functional, cell-based; how it was run: as §3
Mus musculus [19] = test: Ex vivo antitumor activity against human Mino cells xenografted NSG mouse decrease in phosphorylation of RNA polymerase 2 C-terminal domain at Ser 5 residue at 5 to 10 mg/kg, iv measured after 24 hrs by immunoblotting analysis; type: functional, organism-based; how it was run: as §1
Mus musculus [20] = test: Ex vivo antitumor activity against Maver1 xenografted NSG mouse assessed as effect on BCL-2 expression at 10 mg/kg, iv measured after 24 hrs by immunoblotting analysis; type: functional, organism-based; how it was run: as §2
Homo sapiens [21] = test: Antitumor activity against human HBL2 cells xenografted in NSG mouse assessed as inhibition of tumor growth at 10 mg/kg, iv administered daily measured every day during compound dosing by caliper method
[22] = Antiproliferative activity against human OCI-Ly2 cells measured after 72 hrs by calcein AM dye-based fluorescence assay; type: functional; how it was run: as §4

Cyclin-dependent kinase 7 (Homo sapiens), sequence (P50613 whole entry, the tested form may be a part): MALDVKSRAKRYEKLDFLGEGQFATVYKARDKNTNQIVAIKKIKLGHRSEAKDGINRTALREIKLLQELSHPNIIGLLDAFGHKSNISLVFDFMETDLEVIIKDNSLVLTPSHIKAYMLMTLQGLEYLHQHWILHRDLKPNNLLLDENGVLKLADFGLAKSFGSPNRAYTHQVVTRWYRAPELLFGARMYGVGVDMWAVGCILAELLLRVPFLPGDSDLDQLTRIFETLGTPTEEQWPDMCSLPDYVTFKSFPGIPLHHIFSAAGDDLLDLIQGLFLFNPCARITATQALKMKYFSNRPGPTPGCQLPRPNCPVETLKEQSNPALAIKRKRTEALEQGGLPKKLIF

GI50 (HCT-116): 21.6 nM
IC50 (HCT-116): 22 nM
IC50 [8]: 2 nM
GI50 (RPMI-8226): 21.6 nM
inhibition [17]: Tde
GI50 (Raji): 38 nM
IC50 (Raji): 38 nM
GI50 (MCF7): 21.6 nM
IC50 (MCF7): 16 nM
Compound: CC(C)c1n[nH]c2c(NCc3ccc(-c4ccccn4)cc3)nc(SCCN)nc12
Activity (Mus musculus [1]): Active
Activity (Mus musculus [2]): Active
Activity (Maver1 [3]): Active
Activity (Homo sapiens [4]): inactive
Activity (Mus musculus [5]): Active
Activity (Homo sapiens [6]): Active
Activity (Homo sapiens [7]): inactive
Activity (Mus musculus [9]): inactive
Activity (Mus musculus [10]): Active
Activity (Homo sapiens [11]): Active
Activity (Homo sapiens [12]): Active
GI50 [13]: 10 nM
IC50 [13]: 10 nM
Activity (Mus musculus [14]): Active
Activity (Homo sapiens [15]): Active
TGI (Maver1 [16]): Active
Activity (Homo sapiens [18]): Active
Activity (Mus musculus [19]): Active
Activity (Mus musculus [20]): inactive
TGI (Homo sapiens [21]): Active
GI50 [22]: 28 nM
